Series [1] deals with H3K9 acetyl peptide. Kind of series: Deacetylation assay, SIRT6 WT and mutants purified from E. coli. Type of series: biochemical. The conditions noted are these: 2 µM SIRT6, 25 µM H3K9 acetyl peptide, 1 mM NAD+, 300 µM palmitic acid, 37°C, 2 hours. Summed up: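 Full-length human SIRT6 (WT or mutant) was expressed from pET28a in E. coli BL21(DE3). Reactions (40 µL) contained 25 mM Tris-HCl pH 8.0, 50 mM NaCl and 1 mM DTT plus the listed components. They were quenched with an equal volume of cold acetonitrile and centrifuged. Supernatants were run on C18 HPLC using a water/acetonitrile 0.1% TFA gradient to quantify deacetylated H3K9 peptide.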

Series [2] concerns Sirt6 KO MEFs. Kind of series: Secreted and intracellular protein levels in MEFs. The conditions noted are these: SIRT6 overexpressed in Sirt6 KO cells. Format: cell-based, mouse. In short, it runs like this: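 MEFs at 90% confluence were washed with PBS and serum-free DMEM, then kept in serum-free DMEM for 12 h. Medium was cleared at 500 g (5 min) and 3,000 g (10 min) and concentrated on 10 kDa filters. Western blots were probed for VCP, RPL17, RPS7, COL5A1, COL6A1 and CXCL1 (1:1000, 4 °C 12 h), followed by secondary antibody (1:3000, 1 h RT) and ECL detection.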

The test system of series [3] is H3K9 myristoyl peptide. Kind of series: Demyristoylation steady-state kinetics. Type of series: biochemical.
Series [4] relates to SIRT6 (self ADP-ribosylation). Kind of series: In vitro mono-ADP-ribosylation assay. Type of series: biochemical, human. The conditions noted are these: 2.5 µM SIRT6, 50 µM 6-alkyne-NAD, 30°C, 30 min. Summed up: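 Reactions contained SIRT6 WT or mutants in 25 mM Tris-HCl pH 8.0, 50 mM NaCl, 1 mM DTT, with NAD+ replacing 6-alkyne-NAD as negative control. Click chemistry with BODIPY-N3, TBTA, CuSO4 and TCEP ran 30 min at room temperature. Samples were boiled in SDS buffer, separated on 12% SDS-PAGE and destained 2 h, and ADP-ribosylation was read as in-gel BODIPY fluorescence.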

In series [5] the test system is H3K9 myristoyl peptide. The experiment in a line: Defatty-acylation assay, SIRT6 purified from HEK 293T cells. Format: biochemical. The conditions noted are these: 0.2 µM SIRT6 from HEK293T cells, 5 µM Myr-H3K9, 1 mM NAD+, 37°C, 60 min. Summed up: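 SIRT6 WT or mutants were affinity-purified from HEK 293T lysates on anti-Flag gel, eluted with 3X FLAG peptide and buffer-exchanged on a 10 kDa membrane. Reaction buffer was 25 mM Tris-HCl pH 8.0, 50 mM NaCl, 1 mM DTT. Reactions were quenched with cold acetonitrile and centrifuged, and supernatants were analysed by C18 reverse-phase HPLC (water/acetonitrile, 0.1% TFA) for H3K9 peptide formation.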

The nature of series [6]: Thermal shift assay and tryptophan fluorescence emission spectra. Type of series: physicochemical.
Series [7] has as its system Sirt6 KO MEFs. Kind of series: Cell viability after glucose starvation. The conditions noted are these: SIRT6 expressed in Sirt6 KO MEFs, glucose free medium 72 h. Format: cell-based, mouse. Summed up:
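Stable SIRT6-expressing Sirt6 KO MEFs were selected with […] puromycin 48 h post-infection, with empty pCDH vector as control, and grown in DMEM/10% heat-inactivated FBS. Cells were seeded at 3,000/well and switched after 48 h to glucose-free DMEM/10% FBS for 72 h. They were then fixed in cold methanol, stained with 0.2% crystal violet, solubilized in 0.5% SDS/50% ethanol, and read at 550 nm.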

Series [8] in a line: HPLC analysis of SIRT6 binding to NAD+. The conditions noted are these: 10 µM SIRT6 incubated with 10 µM NAD+, 10 kDa cutoff membrane. Summed up:
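SIRT6 (10 µM; WT, G60A or H133Y) was incubated with 10 µM NAD+ in 25 mM Tris-HCl pH 8.0, 50 mM NaCl for 30 min at room temperature. The mix was diluted to 500 µL and spun through a 10 kDa membrane (15,000 g, 20 min). The filtrate (unbound NAD+) was lyophilized, redissolved in water and quantified by HPLC.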

The test system of series [9] is RPL17 and RPS7. The experiment in a line: RPL17 and RPS7 in exosomes from MEFs. Format: cell-based, mouse. To be noted: exosomes from Sirt6 KO MEFs expressing SIRT6. In short, it runs like this:
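MEFs at 90% confluence were washed with PBS and serum-free DMEM, then conditioned in serum-free medium for 12 h. Medium was cleared at 500 g (5 min) and 3,000 g (20 min), then passed through a 0.2 µm filter. Filtrate was ultracentrifuged at 100,000 g for 2 h, and pellets were washed, re-pelleted and lysed in NP-40 buffer. Blots used RPL17/RPS7 antibodies (1:1000, 4 °C 12 h) with ECL detection.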

Series [10] can be described thus: NAD+ binding by intrinsic tryptophan fluorescence. To be noted: read-out: Kd for NAD^+ in the presence of H3K9 acetyl peptide, 1 mM H3K9 acetyl peptide. In short, it runs like this:
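SIRT6 (3 µM) in 25 mM Tris-HCl pH 7.4, 150 mM NaCl, 10% glycerol was premixed with 1 mM tryptophan-free Ac-H3K9 and titrated with NAD+. Excitation was 295 nm with emission scanned 320–390 nm, using peak maxima. Fraction bound was (F−F0)/(Fsat−F0), and Kd came from a one-site quadratic binding fit with [E] = 3 µM.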

In series [11] the test system is TNFα. The experiment in a line: ELISA analysis of TNFα secretion in MEFs. Format: cell-based, Human. To be noted: SIRT6 stably expressed in Sirt6 KO MEFs. A general note: In an ELISA, binding on a coated surface is turned into a signal by an enzyme label.
The subject of series [12] is acetyl-H3K9 and acetyl-H3K56. Type of series: cell-based, Human. To be noted: flag-tagged SIRT6 overexpressed in SIRT6 KO 293T cells. Summed up: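 Sirt6 KO HEK 293T cells in DMEM/10% heat-inactivated FBS were transiently transfected with SIRT6 WT, mutants or empty pCMV4a. Blots were probed with Ac-H3K9, Ac-H3K56 and histone H3 antibodies (1:5000; acetyl antibodies 4 °C 12 h), then secondary antibody (1:3000, 1 h RT). Detection was by ECL chemiluminescence; band intensities were quantified as mean ± s.d. of three replicates.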

In series [13] the test system is IAP2, GLS, RPL3 and MnSOD. The experiment in a line: mRNA levels of SIRT6-regulated genes in Sirt6 KO MEFs. The conditions noted are these: SIRT6 overexpressed in Sirt6 KO MEFs. Type of series: cell-based, mouse.
Series [14] relates to H3K9 palmitoyl, TNFα myristoyl and H3K9 octanoyl peptides. The experiment in a line: Defatty-acylation assay on other fatty-acyl peptides. Type of series: biochemical.

By Kd is commonly meant a measure of binding affinity in units of concentration. SIRT6 G60A: the “H3K9 acetyl peptide hydrolyzed/converted to H3K9 peptide” value in [1] is on record as “approximately 1.8%”. Further, in series [2], the “secreted levels of Group 1 proteins (RPL17, RPS7, VCP)” value was “decreased the secreted levels to that in Sirt6 WT cells” and the “secreted levels of Group 2 proteins (COL6A1, COL5A1, CXCL1)” value is “restored the secreted levels to that in Sirt6 WT cells”. Besides, in [3], the “decrease of kcat of demyristoylation versus SIRT6 WT” value is 1.9 fold and the “increase of Km of demyristoylation versus SIRT6 WT” value is 1.8 fold. In addition, the “ADP-ribosyltransferase (ART) activity” value in [4] is on record as “no observable ART activity”. Also, in [5], the “defatty-acylase activity, substrate conversion” value came to 25.6%. For the same substance, the “stability and fluorescence with H3K9 myristoyl peptide” value in series [6] (0.1 mM H3K9 myristoyl peptide) is “became similar to those of SIRT6 WT”. In addition, the “stability and fluorescence with H3K9 acetyl peptide” value in series [6] (1 mM H3K9 acetyl peptide) is recorded as “not affected”. In series [6] (without peptide, versus SIRT6 WT, 37 to 62 °C for 3 min), the “thermal stability” value was “decreased thermal stability”. The “glucose starvation-caused cell death” value in series [7] is “neither SIRT6 G60A nor H133Y did”. Also, the “NAD^+ bound to SIRT6” value in series [8] stood at 2.0 ± 0.7%. In series [9], the “RPL17 and RPS7 in exosomes” value is “not in exosomes”. For the same substance, the Kd in [10] was 634 ± 91 µM. Also, the “TNFα secretion” value in series [11] is on record as “promoted TNFα secretion”. In series [12], the “H3K9 and H3K56 acetylation levels in cells” value is listed as “no detectable deacetylase activity in cells”. The “transcriptional suppression of IAP2, GLS, RPL3 and MnSOD” value in [13] is on record as “could not”. Further, in series [14], the “defatty-acylase activity on other fatty-acyl peptides” value is on record as “robust defatty-acylase activities”.
On to SIRT6 H133Y, for which the “NAD^+ bound to SIRT6” value in series [8] is on record as 59 ± 3%. The “RPL17 and RPS7 in exosomes” value in [9] is listed as “can be detected”. Also, the “TNFα secretion” value in series [11] is given as “no effect on TNFα secretion”.
Regarding SIRT6 R65A, in series [4], the “ADP-ribosyltransferase (ART) activity” value is listed as “weak self ADP-ribosylation activities”.

The record behind these values is article PMC4955683 (Nature chemical biology, 2016).
